From ChEMBL document CHEMBL1122889, “Amino acid derived latent isocyanates: irreversible inactivation of porcine pancreatic elastase and human leukocyte elastase” (J Med Chem, 1985)
pKi: −log10 of the molar value.

Key:
[1] = biological target: Pancreatic elastase (Sus scrofa, UniProt P08419+P00772); assay: Ki value was evaluated for the inhibition of porcine pancreatic elastase; type: protein assay
Procedure, shortened: (§1)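 PPE, 9.0 × 10⁻⁶ M, incubated with inhibitor in acetonitrile in 50 mM phosphate pH 6.5 at 25 °C, at inhibitor:enzyme ratios of 20–150. Aliquots taken over time were assayed with Boc-L-Ala-p-nitrophenyl ester: 30 s preincubation, then absorbance change over 2 min at 347.5 nm. Controls contained acetonitrile. Kobs came from ln(Et/E0) vs time, two runs per concentration. Ki and k3 came from the double-reciprocal replot, and k3/Ki was computed.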

[2] = biological target: T1, Pancreatic elastase (Sus scrofa) (UniProt P08419+P00772); assay: k3 value was evaluated for the inhibition of porcine pancreatic Elastase; type: protein assay; procedure, shortened: as §1
[3] = biological target: T2, Neutrophil elastase (Homo sapiens) (UniProt P08246); assay: Percent inhibition against human leukocyte elastase; details: concentration not given here
T2 sequence (whole entry): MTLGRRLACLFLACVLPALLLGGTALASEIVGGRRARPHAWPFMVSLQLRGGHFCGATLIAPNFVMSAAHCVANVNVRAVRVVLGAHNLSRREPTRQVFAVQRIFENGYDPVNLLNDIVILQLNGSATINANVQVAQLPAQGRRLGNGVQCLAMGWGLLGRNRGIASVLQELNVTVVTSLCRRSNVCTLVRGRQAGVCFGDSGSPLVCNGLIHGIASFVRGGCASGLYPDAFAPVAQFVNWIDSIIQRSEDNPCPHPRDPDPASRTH
Procedure, shortened: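 HLE, 1.53 × 10⁻⁴ M stock in Tris-HCl pH 7.5, was incubated with inhibitor for 20 min. Residual activity was assayed by adding succinyltrialanyl-p-nitroanilide (2.3 × 10⁻³ M stock in Tris buffer).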

[4] = biological target: T1, Pancreatic elastase (Sus scrofa); assay: Percent inhibition against porcine pancreatic elastase; type: protein assay; details: concentration not given here
Procedure, shortened: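 PPE, 4.50 × 10⁻⁶ M stock in phosphate buffer pH 6.5, was incubated at 25 °C for 20 min with inhibitor (2.50 × 10⁻³ M stock in acetonitrile). Remaining activity was assayed by adding Boc-L-alanyl-p-nitroanilide (2.22 × 10⁻² M stock).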

[5] = biological target: T2, Neutrophil elastase (Homo sapiens); assay: k3 value was evaluated for the inhibition of human leukocyte elastase
Procedure, shortened: (§2)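 HLE, 1.6 × 10⁻⁷ M, in Tris-HCl buffer pH 8.0 at 25 °C. Inhibitor was dissolved in N-methylpyrrolidinone. Loss of activity was followed continuously with succinyl-L-trialanyl-p-nitroanilide at 410 nm as a pseudo-first-order reaction, and rate constants were found by the Tsou method. Ki and k3 were taken from the double-reciprocal replot 1/kobsd vs 1/[I].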

[6] = biological target: T3, Neutrophil elastase (Homo sapiens, UniProt P08246); assay: Ki value was evaluated for the inhibition of human leukocyte elastase; procedure, shortened: as §2
T3 sequence (P08246 whole entry): T2 sequence (whole entry)

[7] = biological target: T1, Pancreatic elastase (Sus scrofa); assay: k3 value was evaluated for the inhibition of porcine pancreatic elastase; type: protein assay; procedure, shortened: as §1
[8] = biological target: T1, Pancreatic elastase (Sus scrofa); assay: k3/k1 ratio of the compound; type: protein assay; procedure, shortened: as §1

Question: How did the Ki [1] turn out when `CCCCNC(=O)n1cnc(C)c1` was run?
Answer: Its Ki is 7.23 mM.

Question: What about the k3 [2] of the same compound?
Answer: The k3 was 0.001 s⁻¹.

Question: With `CCCCNC(=O)n1ccnc1CC` as the compound, how does the Ki [1] read?
Answer: Its Ki is 0.47 mM.

Question: What about the k3 [2] of the same compound?
Answer: Its k3 is 0.002 s⁻¹.

Question: `COC(=O)C(CCSC)N=C=O` (centres undefined) was tested. Which inhibition [3] did it give?
Answer: The inhibition was 100%.

Question: And the inhibition [4]?
Answer: Its inhibition is 27%.

Question: Which results are given for `CCCCC(NC(=O)n1ccnc1)C(=O)OC` (centres undefined)?
Answer: k3 [5]: 10 min⁻¹; Ki [1]: 1.94 mM; pKi [6]: 3.00; k3 [2]: 0.00425 s⁻¹

Question: With `COC(=O)[C@H](CCSC)NC(=O)n1ccnc1` as the compound, how does the inhibition [3] read?
Answer: The inhibition was 100%.

Question: What about the inhibition [4] of the same compound?
Answer: The inhibition was 0%.

Question: For `CCCCNC(=O)n1ccnc1`, which k3 [7] is on record?
Answer: Its k3 is 0.011 s⁻¹.

Question: What about the Ki [1] of the same compound?
Answer: The Ki was 1.4 mM.

Question: Which Ki [1] does the source give for `CCCCNC(=O)n1ccnc1C` here?
Answer: The Ki was 2.41 mM.

Question: And the k3 [2]?
Answer: Its k3 is 0.005 s⁻¹.

Question: With `CCCC(N=C=O)C(=O)OC` (centres undefined) as the compound, how does the inhibition [3] read?
Answer: Its inhibition is 100%.

Question: And the inhibition [4]?
Answer: Its inhibition is 98%.

Question: Which results are given for `COC(=O)[C@H](CC(C)C)NC(=O)n1ccnc1`?
Answer: Ki [1]: 1.17 mM; k3/k1 [8]: 0.5 M⁻¹ s⁻¹; k3 [2]: 0.000667 s⁻¹

Question: Which Ki [1] does the source give for `CCCCCCCc1nccn1C(=O)NCCCC` here?
Answer: Its Ki is 2.41 mM.

Question: What about the k3 [2] of the same compound?
Answer: Its k3 is 0.002 s⁻¹.

Question: What does the source list for `COC(=O)[C@@H](NC(=O)n1ccnc1)C(C)C`?
Answer: k3 [7]: 0.00305 s⁻¹; k3 [5]: 20.8 min⁻¹; Ki [1]: 1.11 mM; pKi [6]: 2.74

Question: Which results are given for `CCC(C)[C@H](NC(=O)n1ccnc1)C(=O)OC` (some centres undefined)?
Answer: Ki [1]: 1.22 mM; k3/k1 [8]: 1 M⁻¹ s⁻¹; k3 [2]: 0.00117 s⁻¹

Question: With `CCC[C@H](NC(=O)n1ccnc1)C(=O)OC` as the compound, how does the k3 [5] read?
Answer: Its k3 is 9.6 min⁻¹.

Question: And the Ki [1]?
Answer: Its Ki is 0.84 mM.

Question: And the pKi [6]?
Answer: Its pKi is 3.49.

Question: And the k3 [2]?
Answer: The k3 was 0.00537 s⁻¹.
